Data as given in paper PMC7391373 (ACS Omega, 2020).

How the values were obtained:
[1] = system: P. falciparum 3D7 (chloroquine-sensitive); assay: schizont maturation inhibition assay, 3D7 strain; format: cell-based, Plasmodium falciparum
Outline: (§1)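 P. falciparum (3D7 chloroquine-sensitive; RKL-9 chloroquine-resistant) was cultured in A+ human erythrocytes in RPMI-1640 with 10% human AB+ serum. Ring-synchronized parasites (2–3% parasitemia, 1.8% final haematocrit) were exposed in duplicate to test compound at 1–16 μg/mL for 48 h at 37 °C, 5% CO2. Positive controls were chloroquine 10 μM and artesunate 2 μM. Schizont inhibition versus controls was scored on Giemsa smears. SI was calculated as CC50 (HeLa/fibroblasts) divided by IC50.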

[2] = system: P. falciparum RKL-9 (chloroquine-resistant); assay: schizont maturation inhibition assay, RKL-9 strain; format: cell-based, Plasmodium falciparum
Outline: as §1

[3] = in vitro cytotoxicity, MTT assay, dermal fibroblasts; format: cell-based; settings: human, primary culture of normal human dermal fibroblasts
Outline: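 HeLa cells and primary normal human dermal fibroblasts (fibroblasts used within seven passages) were kept in DMEM with 10% fetal calf serum and 2 mM glutamine at 37 °C, 5% CO2. Cells were seeded at 5000–10 000 per well; after 24 h they received test compound (10–640 μg) in duplicate for 48 h. MTT (1 mg/mL stock) was added for 1 h, formazan was dissolved in DMSO, and OD was read at 450 nm.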

[4] = system: RAW 264.7 murine macrophage cells; assay: determination of nitric oxide; format: cell-based
[5] = system: Plasmodium berghei (NK-65); assay: in vivo suppressive activity, Peter's 4 day test; settings: for chemosuppression (%), day 5 / parasitemia (%), day 5 / mean survival time (MST): mice; for parasitemia (%), day 28: surviving mice
Outline: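 Peters 4-day suppressive test in Laca Swiss albino mice (6–8 weeks, 25 ± 2 g), five per group. On D0, mice received 1 × 10^6 P. berghei NK-65-infected erythrocytes i.p. Dosing began 1 h post-inoculation, oral, once daily D0–D3 (0.2 mL). Giemsa tail smears were taken 24 h after the last dose. Chemosuppression was calculated from mean parasitemia relative to infected controls. Survival and parasitemia were followed to day 28.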

[6] = biochemical assays, liver and kidney function tests; format: in vivo, Mus musculus
Outline: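 In P. berghei-infected Laca mice (oral dosing once daily D0–D3), blood was collected from the tail vein on day 10 and from survivors on day 28. Serum ALP, SGOT, SGPT and bilirubin (liver) and urea and creatinine (kidney) were measured with commercial diagnostic kits. Data are mean ± SD, five mice per group.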

[7] = acute toxicity; oral administration; cited from earlier work
[8] = monotherapy 10 mg/kg oral OD D0–D3
[9] = monotherapy 20 mg/kg oral OD D0–D3
[10] = monotherapy 50 mg/kg oral OD D0–D3
[11] = monotherapy 100 mg/kg oral OD D0–D3
[12] = monotherapy 4 mg/kg oral OD D0–D3

COC(=O)[C@@H]1Cc2c([nH]c3ccccc23)[C@@H](c2ccc3c(c2)OCO3)N1 [9a, (1R,3S)-methyl 1-(benzo[d][1,3]dioxol-5-yl)-2,3,4,9-tetrahydro-1H-pyrido[3,4-b]indole-3-carboxylate]
selectivity index (SI) ([1]; CC50 / IC50 on 3D7): > 10
IC50 ([1]; Plasmodium falciparum, 3D7, 48 h, 3D7 strain, 48 h): < 1 µg/mL
inhibition at 1 µg/mL ([1]; Plasmodium falciparum, 3D7, read-out: inhibition (schizont maturation)): > 75%
selectivity index (SI) ([2]; CC50 / IC50 on RKL-9): > 10
IC50 ([2]; Plasmodium falciparum, 48 h, RKL-9 strain): < 1 µg/mL
inhibition at 1 µg/mL ([2]; Plasmodium falciparum, read-out: inhibition (schizont maturation)): > 75%
viability at 48 h, 640 μg/mL [3]: 56.5 ± 5.07%
nitrite production from macrophages ([4]; 100 μg/mL): comparable to the normal cells
chemosuppression (%), day 5 [5, 8]: 40.49%
parasitemia (%), day 5 [5, 8]: 17.31 ± 2.40 (n = 5) %
chemosuppression (%), day 5 [5, 9]: 46.82%
parasitemia (%), day 5 [5, 9]: 15.47 ± 2.69 (n = 5) %
chemosuppression (%), day 5 [5, 10]: 64.76%
parasitemia (%), day 5 [5, 10]: 10.25 ± 4.93 (n = 5) %
parasitemia (%), day 28 [5, 10]: 3.43 ± 0.51 (n = 2) %
mean survival time (MST) ([5]; monotherapy 50 mg/kg): 21.8 ± 6.09 days
chemosuppression (%), day 5 [5, 11]: 91.19%
parasitemia (%), day 5 [5, 11]: 2.56 ± 1.71 (n = 5) %
parasitemia (%), day 28 [5, 11]: 2.41 ± 0.97 (n = 3) %
mean survival time (MST) ([5]; monotherapy 100 mg/kg): 22.6 ± 7.79 days
levels of renal function biomarkers (creatinine, urea) ([6]; monotherapy 100 mg/kg): within the normal range
levels of ALP, SGOT, SGPT, and bilirubin ([6]; monotherapy 50 and 100 mg/kg, day 10 and day 28): within normal range
LD50 [7]: > 4000 mg/kg

C[C@H]1[C@H](OC(=O)CCC(=O)O)O[C@@H]2O[C@@]3(C)CC[C@H]4[C@H](C)CC[C@@H]1[C@@]24OO3 [artesunate, reference compound]
inhibition at 2 µM ([1]; Plasmodium falciparum, 3D7): 100%
inhibition at 2 µM ([2]; Plasmodium falciparum): 100%
nitrite production from macrophages ([4]; 2 μM): comparable to the normal cells
chemosuppression (%), day 5 [5, 12]: 94.01%
parasitemia (%), day 5 [5, 12]: 1.74 ± 0.83 (n = 5) %
mean survival time (MST) ([5]; monotherapy 4 mg/kg): 18.6 ± 2.19 days
chemosuppression (%), day 5 [5, 10]: 99.89%
parasitemia (%), day 5 [5, 10]: 0.03 ± 0.01 (n = 5) %
parasitemia (%), day 28 [5, 10]: 0 ± 0 (n = 2) %
mean survival time (MST) ([5]; monotherapy 50 mg/kg): 22.4 ± 5.77 days

CCN(CC)CCCC(C)Nc1ccnc2cc(Cl)ccc12 (centres unmarked) [chloroquine, reference compound]
inhibition at 10 µM ([1]; Plasmodium falciparum, 3D7): 96.8%
inhibition at 10 µM ([2]; Plasmodium falciparum): 96.8%
chemosuppression (%), day 5 [5, 8]: 94.22%
parasitemia (%), day 5 [5, 8]: 1.68 ± 1.06 (n = 5) %
parasitemia (%), day 28 [5, 8]: 0 ± 0 (n = 5) %
